Screening data from PubChem.
FLuc inhib CS – inhibits firefly luciferase, flagging false hits in luciferase inhibition screens | ATPLite firefly luciferase biochemical luminescence, 10 min | hit rate 1.5% among 200,000 | AID 1006 | P08659 | inhibition, % at 10 µM;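 active means inhibition above about 50% when tested at 10 µM, limit read from the data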
Target sequence (P08659 whole entry, looked up): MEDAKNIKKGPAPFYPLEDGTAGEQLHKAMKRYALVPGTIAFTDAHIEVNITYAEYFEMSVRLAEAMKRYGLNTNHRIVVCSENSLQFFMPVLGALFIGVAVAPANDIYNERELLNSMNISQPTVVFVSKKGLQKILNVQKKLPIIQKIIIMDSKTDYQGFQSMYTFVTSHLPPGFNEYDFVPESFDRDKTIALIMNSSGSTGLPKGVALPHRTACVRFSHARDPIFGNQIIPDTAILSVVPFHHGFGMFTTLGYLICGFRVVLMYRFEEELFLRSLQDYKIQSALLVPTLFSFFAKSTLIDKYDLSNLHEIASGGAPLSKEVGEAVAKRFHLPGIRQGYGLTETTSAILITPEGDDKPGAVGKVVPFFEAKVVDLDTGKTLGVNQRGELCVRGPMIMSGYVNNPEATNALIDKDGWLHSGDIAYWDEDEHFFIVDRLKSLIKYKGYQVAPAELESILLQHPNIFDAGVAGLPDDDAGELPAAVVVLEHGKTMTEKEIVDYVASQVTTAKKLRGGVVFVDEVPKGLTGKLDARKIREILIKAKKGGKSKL
FLuc act counter – firefly luciferase counter-screen for stimulation assays | 200,000 tested, under 10 active | activation factor at 10 µM | ATPlite luciferase biochemical, luminescence, 10 min; 0 = ATP-free wells, 1 = DMSO control | P08659;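 active means luciferase activation factor, scaled between plate controls, of at least 2 with compound at 10 µM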
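System: luciferase plus luciferin reagent, cell-free; medium: PBS as buffer for the ATP substrate; dosing: test compounds dosed from 2 mM stocks in 100% DMSO; timing: 10 min post-reagent at room temperature; measured by: luminescence measurement of luciferase light output; evaluation: luciferase activation, seen as luminescence increase over controls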
sdo1 growth – compounds rescuing growth of sdo1-depleted yeast, bone marrow failure model; AID 817; z-score at 10 µM; hit rate 0.21% among 140,000; S. cerevisiae sdo1-depleted JHY4D growth rescue, OD600 30 h; hits give high values; pdr5 snq2 efflux-pump mutant strain;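 active means z-score above 3 at both the 24 hr and the 30 hr optical density reads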;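 further: z-score against mean and SD of all compound wells on the same plate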
APP 5'UTR act – APP 5'UTR luciferase reporter activation. hit rate 1% among 190,000. activation, % at 2 µM. SH-SY5Y APP 5'UTR luciferase reporter, luminescence; zero percent = DMSO vehicle wells;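 active means activation above a set limit, based on mean plus 3 SD of controls, cut at about 140% in these data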
STAT1 activator – activators of IFN-gamma induced STAT1 signaling. NIH 3T3 STAT1-luciferase reporter, luminescence; 100% = IFN-gamma alone, no compound. activation (% of control), % at 5.5 µM. hit rate 2.6% among 200,000;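 active means activation above the screen-wide mean activation plus 3 SD, cut at about 130% in these data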;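 further: raw ratio to IFN-gamma control signal so 100% means no change and 0% no light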
NF-kB neuron act – NF-kB expression increase, human neuronal cells; fold change at 12.5 µM; hit rate 1.6% among 190,000; NF-kB reporter expression; hits give high values; in the data active means fold change above about 3.3
Starred values were filed as active, the others as inactive; x = no result given. Shown are actives, neighbours in structure and some others; about 4.3% of the full set was active somewhere.

SMILES | FLuc inhib CS | FLuc act counter | sdo1 growth | APP 5'UTR act | STAT1 activator | NF-kB neuron act
O=C(CSc1ccccc1)Nc1ccc(-c2nc3ccccc3[nH]2)cc1 | 38 | 0.6 | -1.5 | 93 | 131* | 1.9
O=C1c2ccccc2-c2nnc(-c3ccc(F)cc3)cc21 | 79* | 0.2 | x | 144* | 115 | 4.5*
Cc1c(-c2ccccc2)n[nH]c1C(=O)NN | -6 | 1.1 | x | 32 | 101 | 1.7
c1ccc2c(Nc3nnc(-c4ccncc4)s3)cccc2c1 | 52* | 0.5 | -2.1 | 70 | 125 | 1.6
N#Cc1nc(-c2ccco2)oc1NCc1ccco1 | -4 | 1 | 0.01 | 5 | 98 | 1.5
CN(C)c1ccc(/C=C/c2nc3ccccc3s2)cc1 | 93* | 0.1 | -0.28 | 14 | 17 | 0.6
Cc1cc(N/N=C/c2ccc(O)cc2O)nc(-n2nc(C)cc2C)n1 | 5 | 0.9 | 0 | -53 | 103 | 0.86
Cn1cccc1/C=N/N1CCN(c2ccccn2)CC1 | 2 | 1 | 0.58 | 10 | 107 | 0.97
CCc1nnc(NC(=O)c2ccncc2)s1 | 2 | 1 | 0.25 | -8 | 103 | 1
CCOC(=O)c1c(NC(=O)COC(=O)c2ccccn2)sc2c1CCC2 | -10 | 1.1 | 0.18 | -8 | 96 | 0.88
O=C(Nc1ccc(Cl)cc1)OCCn1nnnc1C(c1ccccc1Cl)N1CCOCC1 (configuration not stated) | -5 | 1 | 0.32 | 0 | 104 | 0.79
COc1ccc(C)cc1C1=Nc2ccccc2C1(C)C | 2 | 1 | -1.2 | 0 | 90 | 1
COc1ccc(C(=O)/C=C/NCc2ccc(C)cc2)cc1 | x | x | x | 24 | 117 | x
Cc1ccc(-c2nc(N)sc2CC(=O)OCC(=O)NCC2CCCO2)cc1 (configuration not stated) | -2 | 1 | 0.65 | -3 | 101 | 0.82
Nc1ccccc1-c1nnn(CC(=O)N2CCCc3ccccc32)n1 | -4 | 1 | -1.8 | -15 | 92 | 1
COc1ccc(NC(=O)COC(=O)CCCN2C(=O)c3ccccc3C2=O)cc1Cl | -2 | 1 | -0.96 | -5 | 99 | 0.92
COCCN=c1scc(-c2ccco2)n1/N=C/c1ccc(O)c(O)c1O | 13 | 0.9 | x | 1 | 78 | 1.2
Cc1ccsc1/C=N/Nc1nc(=O)[nH]nc1C | 52* | 0.5 | x | 57 | 71 | 2.1
COc1cccc(/C=N/Nc2nc(N3CCCC3)nc(N3CCCC3)n2)c1O | 0 | 1 | -1.5 | -19 | 101 | 0.33
Cc1nn(C)cc1/C=C/C(=O)c1ccccc1 | 54* | 0.5 | 0.52 | 161* | 111 | 11*
CC(C)CCN1CCN(CC#Cc2ccccc2)CC1CCO (configuration not stated) | -2 | 1 | x | 13 | 106 | 1.2
CCN1CCN(c2c(Cl)cccc2NC(=O)c2ccc([N+](=O)[O-])cc2)CC1 | -6 | 1.1 | x | -6 | 101 | 0.93
CCCCOC(=O)c1ccc(NC(=O)CSc2nnnn2C)cc1 | -6 | 1.1 | x | 3 | 104 | 1.5
COCCNC(=O)/C(C#N)=C/c1cc(C)n(C2CCCCC2)c1C | 72* | 0.3 | x | 144* | 134* | 3
c1ccc(Nc2nc3ccccc3o2)cc1 | 58* | 0.4 | 1.1 | 133 | 137* | 5.3*
SMILES | FLuc inhib CS | FLuc act counter | sdo1 growth | APP 5'UTR act | STAT1 activator | NF-kB neuron act
Nc1ccc(SC(F)(F)F)cc1C(=O)c1ccccc1 | -1 | 1 | -2 | -14 | 114 | 1.5
CCCOC(=O)CC1C(=O)NCCN1C(=O)OC(C)(C)C (configuration not stated) | -6 | 1.1 | x | 27 | 108 | 1.2
COc1ccccc1N1CCN(C2CC(=O)N(C)C2=O)CC1 (configuration not stated) | 2 | 1 | x | 6 | 98 | 0.85
COc1ccc(-c2nc(C#N)c(NCc3ccco3)o2)cc1 | 8 | 0.9 | x | 70 | 106 | 3.6*
O=C(CCSc1ccc(Cl)cc1)Nc1cccnc1 | 1 | 1 | x | 2 | 100 | 7.7*
O=C(NC(=S)Nc1ccccn1)c1ccco1 | 28 | 0.7 | 1.4 | 100 | 132* | 2.3
Cc1ccc(NC(=O)Nc2ccc3c(c2)nc(C)n3C)cc1 | 74* | 0.3 | x | 130 | 132* | 6.5*
Nc1ccc(-c2nc3ccc(C(=O)O)cc3s2)cc1 | 76* | 0.2 | 0.11 | -67 | 20 | 9.2*
CC(=O)Nc1ccc(N/C=C/C(=O)c2ccco2)cc1 | 37 | 0.6 | -0.28 | 50 | 141* | 2.4
CCCN(CCC)C(=S)NC(=O)c1ccc(-c2ccccc2)cc1 | 5 | 1 | -2.5 | 9 | 102 | 1.6
OC(COc1ccc(CN2CCCCO2)cc1)CN1CCCCC1 (configuration not stated) | -5 | 1.1 | x | 0 | 97 | 1.1
O=C(CNC(=O)c1cccs1)OCC(=O)c1ccccc1 | 0 | 1 | 1.4 | x | 102 | 0.96
CC(C)c1nnc(NC(=O)c2cccs2)s1 | 11 | 0.9 | -0.9 | x | 129* | 2.7
Cc1ccc(C)c(NC(=S)Nc2ncccc2C)c1 | 13 | 0.9 | x | 36 | 132* | 1.7
COc1ccc(C(=O)N[C@H](C(=O)Nc2nc3ccccc3[nH]2)C(C)C)cc1 | 53* | 0.5 | x | -77 | 126 | 1
Cc1c(C(=O)O)cccc1-c1ccc(/C=C2/NC(=O)N(c3ccccc3)C2=O)o1 | 0 | 1 | x | 42 | 131* | 1.6
CN(C)c1ccc(N/C=C/C(=O)c2ccco2)cc1 | 96* | 0 | 1.5 | x | 71 | 2.3
c1ccc(-c2csc(Nc3cccnc3)n2)cc1 | 8 | 0.9 | x | 53 | 136* | 1.1
CC(=O)Nc1cc2ccccc2oc1=O | -3 | 1 | x | 12 | 108 | 1.5
COc1ccc(OC)c(NC(=O)/C=C/c2ccccc2[N+](=O)[O-])c1 | 2 | 1 | -0.69 | 29 | 99 | 0.67
CN(C(=O)c1cccc(Nc2ccc(-c3ccc4c(c3)OCCO4)nn2)c1)C1CCCCC1 | 77* | 0.2 | -1.1 | 95 | 124 | 1.9
c1ccc(-c2ncc(-c3ccn[nH]3)s2)cc1 | 66* | 0.3 | x | 230* | 120 | 7.3*
CC(C)c1ccc2nc(N)sc2c1 | 67* | 0.3 | x | 122 | 113 | 3.1
O=C1c2ccccc2C(=O)c2cc(NC(=O)C3CC3)ccc21 | 22 | 0.8 | -0.1 | 139* | 130* | 4.5*
O=c1cc(O)c2ccccc2n1Cc1ccccc1 | 10 | 0.9 | x | 7 | 104 | 0.89
O=C(NCCO)C(=O)c1c(-c2ccccc2)cc2ccccn12 | -4 | 1 | x | 7 | 100 | 1.4
Cn1cccc1/C=C1/SC(=O)N(CC(=O)N2CCCC2)C1=O | -7 | 1.1 | x | 5 | 97 | 1.2
O=C(Nc1nc(-c2ccccn2)cs1)c1ccc2c(c1)OCCO2 | 79* | 0.2 | x | 110 | 131* | 2.7
